Laboratory results as given in ChEMBL document CHEMBL4321862, “Application of Bivalent Bioisostere Concept on Design and Discovery of Potent Opioid Receptor Modulators” (J Med Chem, 2019).
The source made the active and inactive calls.

Tests used:
[1] = Selectivity index, ratio of Ki for mouse kappa opioid receptor expressed in CHO cells to Ki for mouse mu opioid receptor expressed in CHO cells
[2] = target: Mu-type opioid receptor (Mus musculus) (UniProt P42866); assay: Agonist activity at mouse mu opioid receptor expressed in CHO cells cotransfected with Galphaqi5 assessed as intracellular calcium level preincubated for 60 mins in Fluo4AM solution followed by compound addition by Fluo4AM dye based assay; type: functional, cell-based
[3] = target: Mu-type opioid receptor (Mus musculus) (UniProt P42866); assay: Agonist activity at recombinant mouse mu opioid receptor expressed in CHO cell membrane assessed as [35]-GTPgammaS binding incubated for […] by scintillation counting method relative to DAMGO
[4] = target: Delta-type opioid receptor (Homo sapiens, UniProt P41143); assay: Displacement of [3H]-[…] from human delta opioid receptor expressed in CHO cells incubated for […] by competitive radioligand binding assay; type: cell-based
Mu-type opioid receptor [5] = target: T1, Mu-type opioid receptor (Mus musculus, UniProt P42866); assay: Displacement of [3H]-Naloxone from mouse mu opioid receptor expressed in CHO cells incubated for […] by competitive radioligand binding assay; type: cell-based
[6] = target: Kappa-type opioid receptor (Mus musculus, UniProt P33534); assay: Displacement of [3H]-[…] from mouse kappa opioid receptor expressed in CHO cells incubated for […] by competitive radioligand binding assay; type: cell-based
Mu-type opioid receptor [7] = target: T1, Mu-type opioid receptor; assay: (§1) Agonist activity at mouse mu opioid receptor expressed in CHO cells assessed as inhibition of forskolin-induced cAMP formation incubated for 8 min followed by forskolin stimulation by ELISA; type: functional, cell-based
Mus musculus [8] = assay: Inhibition of morphine-induced antinociceptive activity in subcutaneously dosed Swiss Webster mouse assessed as decrease in latency to tail withdrawal administered 5 mins before morphine stimulation observed for 20 mins by warm water tail withdrawal assay; type: functional
Method in brief: (§2)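 Male Swiss Webster mice, n ≥ 5, baseline latency 2–4 s. Test compound given s.c. 5 min before morphine 10 mg/kg. Tail immersion at 56 ± 0.1 °C 20 min after morphine, 10 s cutoff, %MPE per mouse.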

Mus musculus [9] = assay: Inhibition of opioid-withdrawal symptom in morphine-pelleted Swiss Webster mouse assessed as reduction in wet dog shakes at 1 mg/kg, sc observed after 20 mins; type: functional, organism-based
Method in brief: (§3)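 Male Swiss Webster mice, n = 5, implanted with 75 mg morphine pellet at base of neck. After 72 h, 30 min habituation in observation chamber, then test compound s.c. Wet-dog shakes, escape jumps and paw tremors counted over 20 min.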

Mus musculus [10] = assay: Inhibition of morphine-induced antinociceptive activity in Swiss Webster mouse assessed as decrease in latency to tail withdrawal at 10 mg/kg, sc administered 5 mins before morphine stimulation observed for 20 mins by warm water tail withdrawal assay; type: functional, organism-based; method in brief: as §2
[11] = Selectivity index, ratio of Ki for human delta opioid receptor expressed in CHO cells to Ki for mouse mu opioid receptor expressed in CHO cells
[12] = target: Mu-type opioid receptor (Mus musculus) (UniProt P42866); assay: as §1; type: functional, cell-based
Method in brief: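 mMOR-CHO cells grown to confluency, pre-incubated 30 min at 37°C with 1 mM IBMX, 200 μM Ro 20-1724, bovine serum albumin and 20 mM HEPES (pH 7.2-7.5). Ligand then added with 10 μM forskolin for 8 min at 37°C. Media removed, cells rinsed with PBS, cAMP measured by ELISA. DMEM/F12 used as solvent throughout.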

Mus musculus [13] = assay: Inhibition of opioid-withdrawal symptom in morphine-pelleted Swiss Webster mouse assessed as reduction in escape jumps at 1 mg/kg, sc observed after 20 mins; type: functional, organism-based; method in brief: as §3
Mu-type opioid receptor [14] = target: T1, Mu-type opioid receptor; assay: Agonist activity at recombinant mouse mu opioid receptor expressed in CHO cell membrane assessed as [35]-GTPgammaS binding incubated for […] by scintillation counting method
Mu-type opioid receptor [15] = target: T1, Mu-type opioid receptor; assay: Antagonist activity at mouse mu opioid receptor expressed in CHO cells cotransfected with Galphaqi5 assessed as inhibition of DAMGO-induced increase in intracellular calcium concentration preincubated for 60 mins in Fluo4AM solution followed by compound addition and further incubated for 15 mins followed by DAMGO stimulation by Fluo4AM dye based assay; type: functional, cell-based
Method in brief: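 Gαqi5-transfected mMOR-CHO cells loaded 60 min with Fluo-4 AM/probenecid. Triplicate per concentration, at least three repeats, mean ± SEM. Naltrexone as control. IC50 by non-linear regression.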

Mus musculus [16] = assay: Inhibition of opioid-withdrawal symptom in morphine-pelleted Swiss Webster mouse assessed as reduction in paw tremors at 1 mg/kg, sc observed after 20 mins; type: functional, organism-based; method in brief: as §3
Mus musculus [17] = assay: Inhibition of opioid-withdrawal symptom in morphine-pelleted Swiss Webster mouse assessed as reduction in paw tremors at 50 mg/kg, sc observed after 20 mins; type: functional, organism-based; method in brief: as §3
[18] = Toxicity in placebo-pelleted Swiss Webster mouse assessed as wet dog shakes at 20 mg/kg, sc observed after 20 mins; type: organism-based; settings: in vivo
Method in brief: (§4)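 Male Swiss Webster mice, n = 5, placebo-pelleted. Tested 72 h after implantation, following 30 min chamber habituation. Compound given s.c.; wet-dog shakes, escape jumps and paw tremors counted over 20 min.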

Mus musculus [19] = assay: Inhibition of opioid-withdrawal symptom in morphine-pelleted Swiss Webster mouse assessed as reduction in wet dog shakes at 50 mg/kg, sc observed after 20 mins; type: functional, organism-based; method in brief: as §3
[20] = Toxicity in placebo-pelleted Swiss Webster mouse assessed as escape jumps at 20 mg/kg, sc observed after 20 mins; type: organism-based; settings: in vivo; method in brief: as §4
[21] = Toxicity in placebo-pelleted Swiss Webster mouse assessed as paw tremors at 20 mg/kg, sc observed after 20 mins; type: organism-based; settings: in vivo; method in brief: as §4
Mus musculus [22] = assay: Inhibition of opioid-withdrawal symptom in morphine-pelleted Swiss Webster mouse assessed as reduction in escape jumps at 50 mg/kg, sc observed after 20 mins; type: functional, organism-based; method in brief: as §3
[23] = target: Delta-type opioid receptor (Mus musculus, UniProt P32300); assay: Displacement of [3H]-diprenorphine from mouse delta opioid receptor expressed in CHO cells incubated for […] by competitive radioligand binding assay; type: cell-based
Mus musculus [24] = assay: Inhibition of opioid-withdrawal symptom in morphine-pelleted Swiss Webster mouse assessed as reduction in escape jumps at 8 mg/kg, sc observed after 20 mins; type: functional, organism-based; method in brief: as §3
Mus musculus [25] = assay: Inhibition of opioid-withdrawal symptom in morphine-pelleted Swiss Webster mouse assessed as reduction in paw tremors at 8 mg/kg, sc observed after 20 mins; type: functional, organism-based; method in brief: as §3
Mus musculus [26] = assay: Inhibition of opioid-withdrawal symptom in morphine-pelleted Swiss Webster mouse assessed as reduction in wet dog shakes at 8 mg/kg, sc observed after 20 mins; type: functional, organism-based; method in brief: as §3

Cl.O=C(N[C@H]1CC[C@@]2(O)[C@H]3Cc4ccc(O)c5c4[C@@]2(CCN3CC2CC2)[C@H]1O5)c1cccc2occc12
Ratio Ki [1]: 19.2
Activity [2]: inactive
Emax [3]: 10%
Ki [4]: 16.9 nM
Ki (Mu-type opioid receptor [5]): 0.26 nM
Ki [6]: 4.98 nM
EC50 (Mu-type opioid receptor [7]; read-out: EC50): 80 nM
AD50 (Mus musculus [8]): 0.29 mg/kg
inhibition (Mus musculus [9]): Active
inhibition (Mus musculus [10]): Active
Ratio Ki [11]: 65
Emax [12]: 18.9%
inhibition (Mus musculus [13]): Active
EC50 (Mu-type opioid receptor [14]): 0.77 nM
IC50 (Mu-type opioid receptor [15]): 50.7 nM
inhibition (Mus musculus [16]): Active

Cl.O=C(N[C@@H]1CC[C@@]2(O)[C@H]3Cc4ccc(O)c5c4[C@@]2(CCN3CC2CC2)[C@H]1O5)c1cccc2ccoc12
Activity [2]: inactive
Emax [3]: 27.3%
inhibition (Mus musculus [17]): Active
Activity [18]: Non-Toxic
Ki [6]: 0.81 nM
inhibition (Mus musculus [19]): Active
AD50 (Mus musculus [8]): 0.18 mg/kg
Activity [20]: Non-Toxic
Activity [21]: Non-Toxic
inhibition (Mus musculus [9]): Active
inhibition (Mus musculus [22]): Active
inhibition (Mus musculus [10]): Active
Emax [12]: 35.7%
inhibition (Mus musculus [13]): Active
inhibition (Mus musculus [16]): Active

Cl.O=C(N[C@H]1CC[C@@]2(O)[C@H]3Cc4ccc(O)c5c4[C@@]2(CCN3CC2CC2)[C@H]1O5)c1cccc2cc[nH]c12
Emax [3]: 19.1%
Ki [23]: 13.7 nM
AD50 (Mus musculus [8]): 2.07 mg/kg

Cl.O=C(N[C@H]1CC[C@@]2(O)[C@H]3Cc4ccc(O)c5c4[C@@]2(CCN3CC2CC2)[C@H]1O5)c1cccc2ccsc12
Ratio Ki [1]: 8.5
inhibition (Mus musculus [24]): Active
Ki [4]: 8.35 nM
Ki (Mu-type opioid receptor [5]): 0.31 nM
Ki [6]: 2.65 nM
EC50 (Mu-type opioid receptor [7]; cho): Not Active
AD50 (Mus musculus [8]): 0.29 mg/kg
inhibition (Mus musculus [9]): Active
inhibition (Mus musculus [10]): Active
Ratio Ki [11]: 26.9
inhibition (Mus musculus [13]): Active
EC50 (Mu-type opioid receptor [14]): 6.21 nM
inhibition (Mus musculus [25]): Active
inhibition (Mus musculus [26]): Active
IC50 (Mu-type opioid receptor [15]): 566 nM
inhibition (Mus musculus [16]): Active
